Sampled rows, rich in hits. Any-hit rate of the full collection: about 1.9%.
ARFGAP1 inhibitor = inhibits rat ARF GTPase activating protein 1; Q62848; AID 651572; inhibition, % at 16.5 µM; Arfgap1-stimulated ARF1 GTP hydrolysis, GDP FP detection; actives 0.26% (n = 360,000);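 active = inhibition above a per-plate limit, mean inhibition of low control wells plus 3 SD, cut at about 25% in these data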;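 note: 0% = DMSO wells with enzyme and 100% = wells lacking Arfgap1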
Target sequence (Q62848 1-136 limits assumed): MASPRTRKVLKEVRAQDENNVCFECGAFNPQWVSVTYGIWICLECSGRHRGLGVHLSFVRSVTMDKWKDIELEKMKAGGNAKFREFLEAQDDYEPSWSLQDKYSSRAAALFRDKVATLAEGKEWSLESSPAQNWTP
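System: truncated rat Arfgap1 GAP domain / Benchmarks: high control wells lacking Arfgap1, low control full reaction with DMSO / Times: compound-enzyme preincubation 20 min, reaction 120 min, detection 60 min, 25 °C / Repeats: one replicate per compound / Also added: human ARF1(Δ1-17)-GTP substrate / Measured by: Tracer-displacement fluorescence polarization with EDTA stop, 620/688 nm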
Rtt109 HAT inh = blocks Candida albicans Rtt109/Vps75 acetyltransferase activity | actives 0.16% (n = 330,000) | AID 540336 | purified Rtt109/Vps75, ThioGlo CoA-SH fluorescence, 4 h | inhibition, % at 34.9 µM | Q5AAJ8;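 active = inhibition of at least 50% in every replicate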
Target sequence (Q5AAJ8 whole entry, looked up): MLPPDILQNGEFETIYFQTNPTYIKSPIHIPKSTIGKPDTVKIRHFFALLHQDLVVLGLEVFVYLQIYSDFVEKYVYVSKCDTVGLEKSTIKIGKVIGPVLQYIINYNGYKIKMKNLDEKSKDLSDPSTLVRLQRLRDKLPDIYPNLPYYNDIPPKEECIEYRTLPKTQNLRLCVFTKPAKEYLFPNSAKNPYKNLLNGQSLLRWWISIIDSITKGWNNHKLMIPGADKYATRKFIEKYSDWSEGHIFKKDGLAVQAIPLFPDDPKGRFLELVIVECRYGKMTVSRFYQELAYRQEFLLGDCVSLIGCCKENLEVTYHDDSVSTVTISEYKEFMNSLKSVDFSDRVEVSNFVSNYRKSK
ASAP1 GAP inh = inhibitors of human ASAP1 ArfGAP activity | actives 0.19% (n = 360,000) | ASAP1-stimulated ARF1 GTP hydrolysis, GDP FP detection | inhibition, % at 16.5 µM | Q9ULH1 | AID 624377; in the data active = inhibition above about 25%;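 note: 0% = vehicle with enzyme and substrate and 100% = no enzyme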
Efflux pump mplx = blocks antifungal efflux pumps in multiplex yeast assay; actives 0.44% (n = 330,000); AID 485275; S. cerevisiae Candida pump triplex, Nile Red efflux; inhibition, % at 10 µM;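 active = plate passing quality check with inhibition over a set limit, or well fluorescence over plate mean plus 4 SD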;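 note: Nile Red retained in pooled yeast measured as flow cytometry median fluorescence; 0% = buffer negative control and 100% = Enniatin B positive control; higher means more Nile Red kept so more efflux inhibition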
FGF22 binding = FGF22 (human) thermal shift binding | recombinant FGF22 thermal shift, SYPRO orange fluorescence; percent of sucrose octasulfate shift, DMSO zero | actives 1.5% (n = 340,000) | Q9HCT0 | activity (Tm shift, normalised), % at 9.99 µM;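 active = mean Tm shift, scaled 0 neutral to 100 positive control, at about 1.3% or above, every replicate too, limit read from the data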
Target sequence (Q9HCT0 whole entry, looked up): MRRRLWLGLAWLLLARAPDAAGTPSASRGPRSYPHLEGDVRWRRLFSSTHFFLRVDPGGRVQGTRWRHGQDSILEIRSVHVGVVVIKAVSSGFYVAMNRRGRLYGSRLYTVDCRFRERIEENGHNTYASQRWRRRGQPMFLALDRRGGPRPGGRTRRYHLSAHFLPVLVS
Active calls of the source: *; / = not tested or not shown.

SMILES | ARFGAP1 inhibitor | Rtt109 HAT inh | ASAP1 GAP inh | Efflux pump mplx | FGF22 binding
Cc1ccc(C)c(-n2c(SCC(=O)N3CCC(C(=O)O)CC3)nnc2-c2cccc(Cl)c2)c1 | 9 | -1 | 4 | 0 | 44*
COc1ccccc1C(=O)N(CN1CCCC1=O)c1cccc(Cl)c1 | 7 | -4 | -1 | 0 | /
Cn1cc(CN2CCN(CCO)CC2)c(-c2ccc(Oc3ccccc3)cc2)n1 | 11 | 1 | -1 | 0 | 43*
COc1cc(OC)cc(C(=O)N/N=C2/SCC(=O)N2Cc2ccco2)c1 | 5 | 3 | 10 | 0 | 0
CC1(Cc2ccc(C(F)(F)F)nc2)C(=O)Nc2cc(-c3ccccc3Cl)ccc21 (configuration not stated) | 10 | / | -4 | / | 43*
O=C1CC(C(=O)Nc2cccc(F)c2)n2ncnc2N1 (configuration not stated) | -1 | -16 | 9 | 0 | 43*
NC1=C(Br)C(=O)c2ncccc2C1=O | 3 | -5 | 28* | / | 0
CC(=O)c1cccc(NC(=S)NCCc2ccc(F)cc2)c1 | 1 | 5 | -4 | 0 | 44*
COc1ccc(S(=O)(=O)Nc2ccc3c(c2)C(=O)N([C@H](C)CO)C[C@@H](C)[C@H](CN(C)Cc2ccc4c(c2)OCO4)O3)cc1 | / | / | / | / | 0
COC(=O)Nc1ccc(C)c(NC(=O)OC)c1 | 0 | -3 | 3 | 0 | 0
O=S(=O)(c1ccc(OCC2CO2)cc1)c1ccc(OCC2CO2)cc1 (configuration not stated) | 20 | 3 | 8 | 0 | 43*
COc1cc(OC)cc(C(=O)N[C@H](C(=O)NCCc2c[nH]c3ccccc23)C(C)C)c1 | -9 | 3 | -5 | 0 | 0
O=C(N[C@@H](Cc1ccccc1)c1nc2ccccc2[nH]1)c1ccc([N+](=O)[O-])cc1 | 18 | / | 2 | / | 0
COc1ccc(CCNC(=O)CN(c2cc([N+](=O)[O-])ccc2OC)S(C)(=O)=O)cc1OC | -11 | 0 | 3 | 0 | 43*
CC(C)n1c(=S)[nH]c2ccccc2c1=O | -1 | 11 | -7 | 0 | /
CC(C)OC(=O)N(C)c1ccc(C(O)(C(F)(F)F)C(F)(F)F)cc1 | 12 | 55* | -9 | 0 | /
Cc1ccc(-c2c(C)sc(=NC(=O)c3ccco3)n2C)cc1 | 8 | -6 | 4 | 0 | /
CN(Cc1cc([N+](=O)[O-])c2cccnc2c1O)C1CCCCC1 | / | / | / | 8.2* | /
Nc1ccc2oc(=O)c3ccccc3c2c1 | 12 | -7 | -5 | 0 | /
C[C@H](CO)N1C[C@H](C)[C@@H](CN(C)C(=O)Nc2ccc(F)cc2)OCCCC[C@H](C)Oc2ccc(NC(=O)Nc3ccc(C(F)(F)F)cc3)cc2C1=O | / | / | / | / | 1.2*
Cc1nc2ccc([N+](=O)[O-])cc2[nH]1 | 6 | -18 | 3 | 0 | /
O=C(Nc1ccc(Cl)c(Cl)c1)Nc1ccccc1NS(=O)(=O)c1cccs1 | -1 | -7 | 4 | 0 | 1.7*
Cn1c(=O)c2[nH]c(CCNC(=O)c3ccccc3)nc2n(C)c1=O | -6 | 1 | 4 | / | 43*
O=C(N/N=C/C=C\c1ccco1)c1cccs1 | -6 | 1 | -7 | 0 | 44*
Cc1cc(C)n2cc(CSc3nncn3C)nc2n1 | 8 | -7 | -6 | 0 | 43*
SMILES | ARFGAP1 inhibitor | Rtt109 HAT inh | ASAP1 GAP inh | Efflux pump mplx | FGF22 binding
Cc1cccc(NC(=O)CN2C(=O)N/C(=C/c3ccc(-c4cccc(C(=O)O)c4C)o3)C2=O)c1 | -9 | 2 | 6 | 0 | 43*
COc1ccccc1NC(=O)C(C/C=C(\C)Cl)C(C)=O (configuration not stated) | 5 | -5 | 5 | 0 | /
Cc1ccc(CN2CCN(Cc3cn(C)nc3C)CC2CCO)o1 (configuration not stated) | 22 | / | -2 | 0 | 43*
O=[N+]([O-])c1ccc2nc(-c3cccnc3)[nH]c2c1 | -6 | 4 | -7 | 0 | 0
Cc1c(NC(=O)CN2CCC(C(N)=O)CC2)cccc1[N+](=O)[O-] | 8 | -5 | 10 | 0 | 43*
Cc1ccc(NC(=O)CSc2nc(=O)n3cc(C)ccc3n2)c(C)c1 | 0 | -1 | 6 | 0 | 0
COc1ccc(CCNC(=O)C2CCN(C(=O)NC3CCCCC3)CC2)cc1 | -3 | -8 | 7 | 0 | /
O=C(NCCc1c[nH]c2ccccc12)C(F)(F)C(F)F | -4 | 1 | 4 | 0 | /
COc1cc(/C=N/NC(=O)c2cccc([N+](=O)[O-])c2)ccc1OCc1ccccc1 | -13 | -1 | 8 | 0 | 0
O=C1NC[C@@H](CCCCN2C[C@H](Cc3ccccc3)N(CC3CCCCC3)C(=O)C2=O)N(Cc2ccccc2)C1=O | 3 | / | 11 | / | 5.4*
Cc1ccc(S(=O)(=O)NCC(=O)N2CCOCC2)cc1 | 0 | -18 | -3 | 0 | 0
O=C(Cc1ccccc1)N1C[C@@H]2[C@H](c3ccccc31)[C@@H](CO)N2S(=O)(=O)c1ccccc1 | / | / | / | / | 0
CCOc1ccccc1C1NC(=O)c2ccccc2N1 (configuration not stated) | 6 | 0 | 1 | / | 44*
C[C@@H]1CN([C@H](C)CO)S(=O)(=O)c2ccc(-c3ccc(C#N)cc3)cc2O[C@@H]1CN(C)Cc1cccc(F)c1 | / | / | / | / | 0
COc1cccc(CNn2c(-c3cccc(C)c3)nc3ccccc3c2=O)c1 | -1 | -4 | 7 | -1 | /
CC(C)CSc1nc2ccccc2n1CC(=O)O | -10 | 2 | 0 | 0 | 43*
Cc1nc2ccc(C(=O)OCc3nnc(-c4ccc(Br)cc4)o3)cc2nc1C | -12 | 4 | -14 | 4 | 0
CCN1C(=O)C(C)C=C(C)C=C1C (configuration not stated) | 10 | / | 6 | / | 44*
O=C(Nc1ccc(C(=O)O)cc1)Nc1cccc([N+](=O)[O-])c1 | 9 | -2 | 1 | 0 | 0
Cc1ccccc1C(=O)NCC(=O)O | -4 | -7 | -9 | 0 | 43*
O=C(NCC1CCCO1)C1CCN(C2CCN(Cc3ccco3)CC2)CC1 (configuration not stated) | -5 | / | 0 | 0 | 44*
CC(C)(C)c1ccc(NC(=O)Nc2ccc(F)cc2)cc1 | 6 | -7 | 3 | 0 | 43*
CCCCCC(=O)NC(=S)Nc1cccc(C(C)=O)c1 | 1 | / | -3 | 0 | 44*
CCCCCCCC[n+]1cccc(C(=O)N(CC)CC)c1 | -6 | / | 0 | 0 | 43*

Assay outcomes deposited in PubChem by several laboratories.
